The results in this text go back to ChEMBL document CHEMBL2375220, “Bispyrimidines as potent histamine H(4) receptor ligands: delineation of structure-activity relationships and detailed H(4) receptor binding mode” (J Med Chem, 2013).

In brackets after ≈: the same amount, converted by molar mass.

A short description of data set [1]: Half life in mouse liver microsomes. It is filed as ADME, Microsome.
A short description of data set [2]: Half life in human liver microsomes. It is filed as ADME, Microsome. Background: Microsomes from liver hold many membrane-bound enzymes, among them those of drug oxidation.
Data set [3] deals with T1, Histamine H4 receptor (Homo sapiens, UniProt Q9H3N8). As to the kind of experiment: Displacement of [3H]histamine displacement from human recombinant histamine H4 receptor expressed in […] cells after 45 mins. It is filed as cell-based, SK-N-MC. Background: Loss of bound radioactivity is the signal in a displacement assay; it reports binding, not function.
Data set [4] is described as follows: Aqueous solubility of the compound at pH 6.8 by automated polarized light microscopy analysis. It is filed as physicochemical. The essentials:
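Aqueous solubility at pH 6.8, measured by precipitation from DMSO solution and reported in μg/mL.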

Data set [5] concerns the target T1, Histamine H4 receptor. As to the kind of experiment: Displacement of [3H]histamine displacement from human histamine H4 receptor expressed in […] cells after 60 mins. It is filed as cell-based, SK-N-MC. In short, it runs like this: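 Affinity at the human H4 receptor, from displacement of [3H]histamine binding. Reported as pKi, the mean ± SEM of at least three independent determinations.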

T1 sequence (Q9H3N8 whole entry): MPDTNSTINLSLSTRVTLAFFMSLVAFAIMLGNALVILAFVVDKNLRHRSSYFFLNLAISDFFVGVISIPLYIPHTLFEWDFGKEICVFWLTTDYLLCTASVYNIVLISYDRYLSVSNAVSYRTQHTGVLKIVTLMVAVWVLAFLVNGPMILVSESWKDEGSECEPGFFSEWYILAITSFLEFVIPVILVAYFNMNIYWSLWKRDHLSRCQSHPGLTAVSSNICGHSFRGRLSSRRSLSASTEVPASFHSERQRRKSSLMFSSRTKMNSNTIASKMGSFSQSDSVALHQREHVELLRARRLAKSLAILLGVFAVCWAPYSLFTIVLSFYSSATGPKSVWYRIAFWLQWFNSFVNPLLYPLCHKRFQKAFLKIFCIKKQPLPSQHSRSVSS

With `CC(C)CNc1cc(N2CCN(C)CC2)nc(N)n1`, the half-life (in general, the time needed for the level to fall by half in the phase considered) in data set [1] is 4 min; in data set [2], greater than 120 min. Besides, the Ki (in general, the equilibrium dissociation constant of an inhibitor or competing ligand from its target) on Histamine H4 receptor [3] is 3.16 nM. For the same compound, the solubility (usually how much of the substance goes into solution per volume) in data set [4] was greater than 64 µg/mL.
At Histamine H4 receptor [5], `CC(C)CNc1cc(NCCNc2cc(-c3ccccc3)nc(N)n2)ncn1` gave a Ki of 501 nM.
On to `CC(C)CNc1cc(N(C)CCNc2ccnc(N)n2)nc(N)n1`, for which the results for the half-life in data set [1] and in data set [2] were 23 min and 101 min, respectively. In addition, the solubility in data set [4] is greater than 84 µg/mL. The Ki on Histamine H4 receptor [5] is 39.8 nM.
`CC(C)CCc1cc(N(C)CCNc2ccnc(N)n2)nc(N)n1`: the results for the half-life in data set [1] and in data set [2] were 8 min and 82 min, respectively. Moreover, the solubility in data set [4] is greater than 83 µg/mL. In addition, on Histamine H4 receptor [5], the affinity, expressed as Ki, was 10 nM.
`CC(C)CNc1nccc(NCCN(C)c2cc(-c3ccccc3)nc(N)n2)n1`: the affinity at Histamine H4 receptor [5], expressed as Ki, was 31.6 nM.
Consider `CN(CCNc1cc(-c2ccccc2)nc(N)n1)c1ccnc(N)n1`, for which, on Histamine H4 receptor [5], affinity was put at a Ki of 79.4 nM.
Still for that read-out and setting: for `Nc1nccc(NCCNC(=O)c2cc3ccccc3[nH]2)n1` the value was 1260 nM; for `Nc1nccc(NCCNC(=O)c2cc3cc(Cl)ccc3[nH]2)n1`, 316 nM.
As for `CN(CCNc1ccnc(N)n1)C(=O)c1cc2cc(Cl)ccc2[nH]1`, affinity on Histamine H4 receptor [5] was put at a Ki of 3160 nM.
For `CN(CCNc1ccnc(N)n1)C(=O)c1cc2ccccc2[nH]1`, the affinity on Histamine H4 receptor [5], expressed as Ki, was 10000 nM.
Consider `Nc1nccc(NCCNc2ccnc(N)n2)n1`, for which affinity at Histamine H4 receptor [5] was put at a Ki of 794 nM.
`CC(C)CNc1cc(NCCNc2ccnc(N)n2)nc(N)n1` gave a Ki at Histamine H4 receptor [5] of 79.4 nM.
For `CC(C)CCc1cc(NCCNc2ccnc(N)n2)nc(N)n1`, the half-life in data set [1] was 18 min; in data set [2], greater than 120 min. In data set [4], this compound had a solubility greater than 79 µg/mL. In addition, the inhibitory constant (Ki) at Histamine H4 receptor [5] was 25.1 nM.
For `Nc1nccc(NCCNc2cc(-c3cccc(Cl)c3)nc(N)n2)n1`, the half-life in data set [1] amounted to 9 min; in data set [2], 51 min. In data set [4], this compound returned a solubility greater than 76 µg/mL. This compound also had a Ki at Histamine H4 receptor [5] of 6.31 nM.
Regarding `Nc1nc(NCCNc2cc(-c3ccccc3)nc(N)n2)cc(-c2ccccc2)n1`, the Ki on Histamine H4 receptor [5] is 1000 nM.
Compound `CC(C)CCc1cc(NCCNc2cc(-c3ccccc3)nc(N)n2)nc(N)n1` had a Ki on Histamine H4 receptor [5] of 398 nM.
Take `CC(C)CNc1cc(NCCNc2cc(-c3ccccc3)nc(N)n2)nc(N)n1`: the affinity at Histamine H4 receptor [5] corresponds to a Ki of 3160 nM.
On to `Nc1nc(NCCNc2ccncn2)cc(-c2ccccc2)n1`, for which the affinity on Histamine H4 receptor [5], expressed as Ki, was 2000 nM.
Take `Cc1nccc(NCCNc2cc(-c3ccccc3)nc(N)n2)n1`: the inhibitory constant (Ki) on Histamine H4 receptor [5] is 39.8 nM.
Take `Nc1nc(Cl)cc(NCCNc2cc(-c3ccccc3)nc(N)n2)n1`: the Ki at Histamine H4 receptor [5] is 2510 nM.
On the same count and under the same terms, the value for `CC(C)CCc1cc(NCCNc2cc(Cl)nc(N)n2)nc(N)n1` was 631 nM.
Consider `CC(C)CNc1nc(NCCNc2ccnc(N)n2)cc(-c2ccccc2)n1`, for which the Ki at Histamine H4 receptor [5] was 1260 nM.
On the same count and under the same terms, for `CC(C)CNc1nccc(NCCNc2cc(-c3ccccc3)nc(N)n2)n1` the value was 79.4 nM; for `CC(C)CNc1nccc(NCCNc2cc(-c3cccc(Cl)c3)nc(N)n2)n1`, 50.1 nM; for `CC(C)CNc1nccc(NCCNc2ccnc(N)n2)n1`, 79.4 nM.
The compound `CC(C)CNc1cc(NCCNc2ccnc(N)n2)ncn1` gave an inhibition constant Ki on Histamine H4 receptor [5] of 1000 nM.
Still for that read-out and setting: the value for `CN(CCNc1ccnc(N)n1)c1cc(-c2ccccc2)nc(N)n1` was 10 nM.
On to `CC(C)CNc1nccc(NCCN(C)c2cc(-c3cccc(Cl)c3)nc(N)n2)n1`, for which the Ki on Histamine H4 receptor [5] was 50.1 nM.
For the compound `CC(C)CCc1cc(N2CCN(C)CC2)nc(N)n1`, the half-life in data set [1] was less than 2 min; in data set [2] it was 61 min. Besides, on Histamine H4 receptor [3], the Ki is 3.16 nM. In data set [4], the solubility is greater than 62 µg/mL.
For the compound `Nc1nccc(NCCNc2cc(-c3ccccc3)nc(N)n2)n1`, the Ki at Histamine H4 receptor [3] is 7.94 nM.
For the compound `CN1CCN(c2cc(-c3ccccc3)nc(N)n2)CC1`, the half-life amounted to 4 min in data set [1] and 43 min in data set [2]. Also, on Histamine H4 receptor [3], the Ki was 7.94 nM. In data set [4], this compound displayed a solubility of 61 µg/mL (≈ 226 µM).
Take `CN1CCN(c2cc(-c3ccc(Cl)cc3)nc(N)n2)CC1`: the Ki on Histamine H4 receptor [3] is 3.16 nM.
As to `CN1CCN(C(=O)c2cc3cc(Cl)ccc3[nH]2)CC1` [JNJ-7777120], the half-life in data set [1] is 2 min; in data set [2], greater than 45 min. The compound also came in with a solubility in data set [4] of 58 µg/mL (≈ 209 µM).
